# Experimental data from different studies.
# Lines come from different studies, so protocols differ.
# Target: Cyclin-G-associated kinase (GAK, Homo sapiens, UniProt O14976)
# Residues used in one study (O14976 1-1311): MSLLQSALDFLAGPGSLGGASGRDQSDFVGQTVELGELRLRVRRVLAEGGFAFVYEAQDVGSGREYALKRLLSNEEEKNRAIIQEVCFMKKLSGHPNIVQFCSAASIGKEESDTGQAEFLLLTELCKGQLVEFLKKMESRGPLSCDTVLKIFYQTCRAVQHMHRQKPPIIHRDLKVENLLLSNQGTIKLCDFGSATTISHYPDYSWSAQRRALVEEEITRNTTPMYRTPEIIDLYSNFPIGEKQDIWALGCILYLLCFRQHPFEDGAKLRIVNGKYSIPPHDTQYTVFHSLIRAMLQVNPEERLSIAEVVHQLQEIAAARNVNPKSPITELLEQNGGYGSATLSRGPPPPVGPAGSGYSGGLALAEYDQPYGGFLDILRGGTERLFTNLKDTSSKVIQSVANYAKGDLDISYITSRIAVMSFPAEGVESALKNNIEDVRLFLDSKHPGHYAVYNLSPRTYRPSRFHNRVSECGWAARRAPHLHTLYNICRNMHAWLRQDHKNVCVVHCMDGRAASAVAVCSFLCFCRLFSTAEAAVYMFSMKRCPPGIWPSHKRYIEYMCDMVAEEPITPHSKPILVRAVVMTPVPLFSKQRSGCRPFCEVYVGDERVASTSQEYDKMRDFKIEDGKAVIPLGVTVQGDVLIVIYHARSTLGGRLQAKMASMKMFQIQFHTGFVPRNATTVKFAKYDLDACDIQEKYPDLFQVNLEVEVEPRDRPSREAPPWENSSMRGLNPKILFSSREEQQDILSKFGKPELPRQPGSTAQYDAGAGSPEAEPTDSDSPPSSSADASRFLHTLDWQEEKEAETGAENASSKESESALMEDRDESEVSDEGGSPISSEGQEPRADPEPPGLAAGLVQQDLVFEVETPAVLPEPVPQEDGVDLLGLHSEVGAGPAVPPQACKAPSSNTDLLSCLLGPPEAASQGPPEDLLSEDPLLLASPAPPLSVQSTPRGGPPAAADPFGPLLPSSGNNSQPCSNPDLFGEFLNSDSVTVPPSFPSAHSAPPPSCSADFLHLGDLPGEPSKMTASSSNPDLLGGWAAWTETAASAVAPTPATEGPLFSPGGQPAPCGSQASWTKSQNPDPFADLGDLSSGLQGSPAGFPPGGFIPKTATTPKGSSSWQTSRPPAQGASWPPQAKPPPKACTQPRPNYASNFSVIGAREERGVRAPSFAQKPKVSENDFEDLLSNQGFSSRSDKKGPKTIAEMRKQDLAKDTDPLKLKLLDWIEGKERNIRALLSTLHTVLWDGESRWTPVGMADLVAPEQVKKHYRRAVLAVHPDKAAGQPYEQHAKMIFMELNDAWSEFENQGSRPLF
SMILES,observed,method,tested at,remaining binding [%]
Cc1cnn2ncc(-c3ccnc(N(C)C)n3)c2c1,binding,,1 µM,52
N#CC1(c2ccccn2)CCN(Cc2cc(C(=O)N3CCCC3)c(=O)n3ccccc23)CC1,cell-free assay,competition with immobilised ligand,1 µM,100
c1cnn2ncc(-c3ccnc(N4CCC45COC5)n3)c2c1,binding,,1 µM,56
FC(F)(F)Oc1cccc(-c2cnc3ccc(-c4ccncc4)nn23)c1,cell-free assay,competition with immobilised ligand,5 µM,9.7
CN(C)c1nccc(-c2cnc3ncccn23)n1,binding,,1 µM,72
COc1cnc(Nc2cccc(S(N)(=O)=O)c2)nc1N1CCN(c2ccccc2)C(=O)C1,binding,competition with immobilised ligand,1 µM,57
COc1ncc2cc3ccccc3nc2c1C#N,cell-free assay,competition with immobilised ligand,5 µM,87
O=C(NCC1CCOCC1)c1n[nH]cc1NC(=O)c1c(F)cccc1F,binding,competition with immobilised ligand,1 µM,88
O=C(c1ccc(Nc2ncc(Cl)c(-c3ccc(Cl)s3)n2)cc1)N1CCC(N2CCCC2)CC1,binding,competition with immobilised ligand,1 µM,23
CCS(=O)(=O)c1cc2cc(C[C@](O)(CC(C)(C)c3ccc(F)cc3C(N)=O)C(F)(F)F)[nH]c2cn1,cell-free assay,competition with immobilised ligand,1 µM,100
CN(C)c1ncc(F)c(-c2cnn3ncccc23)n1,binding,,1 µM,100
CNC(=O)[C@@H]1CC[C@@H](n2c(-c3ccc4cnccc4c3)nc3ccc(C(=O)NCc4cccc(C(N)=O)c4)cc32)C1,binding,competition with immobilised ligand,1 µM,100
CN1CCN(c2cnc3c(C4CCN(C(=O)c5ccc(OC(F)(F)F)cc5N)CC4)ncnc3c2)CC1,cell-free assay,competition with immobilised ligand,1 µM,100
C[C@@H]1CCN(c2nccc(-c3cnn4ncccc34)n2)C1,binding,,1 µM,40
O=C(NCCCN1CCOCC1)c1ccc(Nc2nccc(-c3cc4ccccc4s3)n2)cc1,binding,competition with immobilised ligand,1 µM,21
O=C(O)c1cc(-c2ccc(C3CCNCC3)cc2)c2ccc(-c3ccc(C(F)(F)F)cc3)cc2c1,cell-free assay,competition with immobilised ligand,1 µM,100
CN(c1nccc(-c2cnn3ncccc23)n1)C1CC1,binding,,1 µM,100
C[C@@H](c1cccc(C#N)c1)n1cc(Cl)cc(C(N)=O)c1=N,cell-free assay,competition with immobilised ligand,1 µM,100
COc1ccnn2ncc(-c3ccnc(N(C)C)n3)c12,binding,,1 µM,73
O=C(c1ccc(Nc2ncc(Cl)c(-c3cc4ccccc4s3)n2)cc1)N1CCC(N2CCCC2)CC1,binding,competition with immobilised ligand,1 µM,48
O=C(NC[C@@H]1[C@H]2CN(C(=O)OCc3cc(C(F)(F)F)cc(C(F)(F)F)c3)C[C@@H]12)c1ccc2[nH]nnc2c1,cell-free assay,competition with immobilised ligand,1 µM,91
Nc1ncc2c(n1)-c1c([nH]c3ccc(C#CC4CC4)cc13)CCCC2,binding,competition with immobilised ligand,1 µM,88
